{
  "source": "ChEMBL document CHEMBL4689842",
  "about": "“EUbOPEN Chemogenomics Library wave 1” (2021)",
  "tested_on": "U2OS",
  "assay": "Multiplex assay against U2OS",
  "type": "toxicity, cell-based",
  "settings": "human, 10 µM, compound concentration 10 uM",
  "how_it_was_run": "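At seeding, live cells were stained with Hoechst33342, BioTracker Green Microtubule Cytoskeleton Dye, MitoTracker Red and Annexin V Alexa Fluor 680. After compound addition they were imaged on a CQ1 microscope at 37°C and 5% CO2, and CellPathfinder machine-learning gating sorted them into Hoechst high-intensity objects or normal cells, with normal cells further split into healthy, pyknosed or fragmented nuclei and pyknosed cells into mitotic or apoptotic. Tubulin, mitochondrial-mass and membrane-permeability phenotypes are given as per cents of cells with healthy nuclei.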",
  "note": "Where “and” joins values, the source holds several entries; their conditions need not be identical. Identical values can stand only once.",
  "data": [
    {"smiles": "CCOCCn1cc(C(=O)Nc2ccc(-n3nc(-c4cccnc4)cc3C(F)(F)F)cn2)ccc1=O", "note": "[BI 1935]", "values": [
      {"measurement": "Population Apoptotic (%)", "setting": "12 h, replicate 1", "value": "22% and 50% and 42%"},
      {"measurement": "Population Healthy Nuclei (%)", "setting": "12 h, replicate 1", "value": "82% and 63% and 91%"},
      {"measurement": "Population Hoechst High Intensity Objects (%)", "setting": "12 h, replicate 1", "value": "4% and 8% and 3%"},
      {"measurement": "Population Mitotic Cells (%)", "setting": "12 h, replicate 1", "value": "77% and 50% and 57%"},
      {"measurement": "Population Normal (%)", "setting": "12 h, replicate 1", "value": "95% and 91% and 96%"},
      {"measurement": "Total Cell Count", "setting": "12 h, replicate 1", "value": "162 and 131 and 216"},
      {"measurement": "Population Apoptotic (%)", "setting": "12 h, replicate 2", "value": "28% and 47% and 16%"},
      {"measurement": "Population Fragmented Nuclei (%)", "setting": "12 h, replicate 2", "value": "5% and 8% and 12%"},
      {"measurement": "Population Healthy Nuclei (%)", "setting": "12 h, replicate 2", "value": "77% and 65%"},
      {"measurement": "Population Hoechst High Intensity Objects (%)", "setting": "12 h, replicate 2", "value": "10% and 7% and 9%"},
      {"measurement": "Population Mitochondria Different-Phenotype (%)", "setting": "12 h, replicate 2", "value": "22% and 47% and 19%"},
      {"measurement": "Population Mitotic Cells (%)", "setting": "12 h, replicate 2", "value": "71% and 52% and 83%"},
      {"measurement": "Population Normal (%)", "setting": "12 h, replicate 2", "value": "89% and 92% and 90%"},
      {"measurement": "Total Cell Count", "setting": "12 h, replicate 2", "value": "89 and 79 and 129"},
      {"measurement": "Population Apoptotic (%)", "setting": "24 h, replicate 1", "value": "42% and 33% and 27%"},
      {"measurement": "Population Healthy Nuclei (%)", "setting": "24 h, replicate 1", "value": "62% and 86% and 91%"},
      {"measurement": "Population Hoechst High Intensity Objects (%)", "setting": "24 h, replicate 1", "value": "6% and 3%"},
      {"measurement": "Population Mitochondria Different-Phenotype (%)", "setting": "24 h, replicate 1", "value": "51% and 17% and 20%"},
      {"measurement": "Population Mitotic Cells (%)", "setting": "24 h, replicate 1", "value": "57% and 66% and 72%"},
      {"measurement": "Population Normal (%)", "setting": "24 h, replicate 1", "value": "93% and 96%"},
      {"measurement": "Total Cell Count", "setting": "24 h, replicate 1", "value": "147 and 211 and 291"},
      {"measurement": "Population Apoptotic (%)", "setting": "24 h, replicate 2", "value": "46% and 40% and 66%"},
      {"measurement": "Population Fragmented Nuclei (%)", "setting": "24 h, replicate 2", "value": "3% and 9%"},
      {"measurement": "Population Healthy Nuclei (%)", "setting": "24 h, replicate 2", "value": "82% and 66%"},
      {"measurement": "Population Hoechst High Intensity Objects (%)", "setting": "24 h, replicate 2", "value": "7% and 8%"},
      {"measurement": "Population Mitochondria Different-Phenotype (%)", "setting": "24 h, replicate 2", "value": "27% and 50%"},
      {"measurement": "Population Mitotic Cells (%)", "setting": "24 h, replicate 2", "value": "53% and 60% and 33%"},
      {"measurement": "Population Normal (%)", "setting": "24 h, replicate 2", "value": "92% and 91%"},
      {"measurement": "Population Tubulin-Different-Phenotype (%)", "setting": "24 h, replicate 2", "value": "27% and 44% and 22%"},
      {"measurement": "Total Cell Count", "setting": "24 h, replicate 2", "value": "101 and 92 and 149"},
      {"measurement": "Population Apoptotic (%)", "setting": "48 h, replicate 1", "value": 51, "unit": "%"},
      {"measurement": "Population Fragmented Nuclei (%)", "setting": "48 h, replicate 1", "value": 16, "unit": "%"},
      {"measurement": "Population Healthy Nuclei (%)", "setting": "48 h, replicate 1", "value": 64, "unit": "%"},
      {"measurement": "Population Hoechst High Intensity Objects (%)", "setting": "48 h, replicate 1", "value": 10, "unit": "%"},
      {"measurement": "Population Membrane Permeable-Phenotype (%)", "setting": "48 h, replicate 1", "value": 15, "unit": "%"},
      {"measurement": "Population Mitochondria Different-Phenotype (%)", "setting": "48 h, replicate 1", "value": 26, "unit": "%"},
      {"measurement": "Population Mitotic Cells (%)", "setting": "48 h, replicate 1", "value": 48, "unit": "%"},
      {"measurement": "Population Normal (%)", "setting": "48 h, replicate 1", "value": 89, "unit": "%"},
      {"measurement": "Population Pyknosed Nuclei (%)", "setting": "48 h, replicate 1", "value": 19, "unit": "%"},
      {"measurement": "Population Tubulin-Different-Phenotype (%)", "setting": "48 h, replicate 1", "value": 51, "unit": "%"},
      {"measurement": "Total Cell Count", "setting": "48 h, replicate 1", "value": 178},
      {"measurement": "Population Apoptotic (%)", "setting": "48 h, replicate 2", "value": 52, "unit": "%"},
      {"measurement": "Population Fragmented Nuclei (%)", "setting": "48 h, replicate 2", "value": 7, "unit": "%"},
      {"measurement": "Population Healthy Nuclei (%)", "setting": "48 h, replicate 2", "value": 73, "unit": "%"},
      {"measurement": "Population Hoechst High Intensity Objects (%)", "setting": "48 h, replicate 2", "value": 4, "unit": "%"},
      {"measurement": "Population Membrane Permeable-Phenotype (%)", "setting": "48 h, replicate 2", "value": 17, "unit": "%"},
      {"measurement": "Population Mitochondria Different-Phenotype (%)", "setting": "48 h, replicate 2", "value": 30, "unit": "%"},
      {"measurement": "Population Mitotic Cells (%)", "setting": "48 h, replicate 2", "value": 47, "unit": "%"},
      {"measurement": "Population Normal (%)", "setting": "48 h, replicate 2", "value": 95, "unit": "%"},
      {"measurement": "Population Tubulin-Different-Phenotype (%)", "setting": "48 h, replicate 2", "value": 40, "unit": "%"},
      {"measurement": "Total Cell Count", "setting": "48 h, replicate 2", "value": 114}
    ]}
  ]
}
